Where a SMILES comes first, the peptide text is derived from it. [ ]: non-standard residue; d: D form. The star is where a group is joined. Dmt = Cc1cc(O)cc(C)c1C[C@H](N)C(=O)O; Tic = O=C(O)[C@@H]1Cc2ccccc2CN1; NHtBu = CC(C)(C)N*; NHNH2 = NN*
Key:
[1] = species: Mus musculus; test: Antagonistic functional bioactivity against delta-receptor from mouse vas deferens(MVD); details: for Kb: read-out: pA2 (converted)
[2] = species: Cavia porcellus; test: Antagonistic functional bioactivity against […]-receptor from guinea pig ileum(GPI)
[3] = target: T1, Opioid receptors; mu & delta (Rattus norvegicus) (UniProt P33533+P33535); test: Antagonistic activity ratio (Ki of mu receptors compared to Ki of delta receptors).; assay type: functional
T1 sequence (P33533 whole entry, looked up): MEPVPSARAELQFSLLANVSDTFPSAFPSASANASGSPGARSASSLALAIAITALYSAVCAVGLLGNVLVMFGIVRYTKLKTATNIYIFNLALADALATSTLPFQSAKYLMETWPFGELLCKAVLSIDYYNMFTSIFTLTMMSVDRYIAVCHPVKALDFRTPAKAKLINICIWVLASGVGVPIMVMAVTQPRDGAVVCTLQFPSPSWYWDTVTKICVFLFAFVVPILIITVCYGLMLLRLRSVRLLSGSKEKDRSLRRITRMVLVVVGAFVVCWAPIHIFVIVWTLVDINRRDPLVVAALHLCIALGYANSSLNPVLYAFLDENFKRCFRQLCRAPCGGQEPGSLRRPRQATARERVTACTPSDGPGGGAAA
T1 sequence (P33535 whole entry, looked up): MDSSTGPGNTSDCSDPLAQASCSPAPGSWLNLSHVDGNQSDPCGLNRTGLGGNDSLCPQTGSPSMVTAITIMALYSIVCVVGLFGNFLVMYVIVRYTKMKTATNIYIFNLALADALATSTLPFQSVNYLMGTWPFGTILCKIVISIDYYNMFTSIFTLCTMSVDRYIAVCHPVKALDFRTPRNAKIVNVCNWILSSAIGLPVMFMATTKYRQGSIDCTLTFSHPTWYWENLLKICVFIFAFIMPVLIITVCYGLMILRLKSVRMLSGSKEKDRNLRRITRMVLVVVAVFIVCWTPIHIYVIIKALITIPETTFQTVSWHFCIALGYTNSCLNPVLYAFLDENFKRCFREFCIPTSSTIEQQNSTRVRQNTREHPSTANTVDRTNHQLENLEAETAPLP

[4] = target: T1, Opioid receptors; mu & delta (Rattus norvegicus); test: Agonist activity ratio (Ki of mu receptors compared to Ki of delta receptors).; assay type: functional
[5] = species: Mus musculus; test: Antagonistic functional bioactivity against delta-receptor from mouse vas deferens(MVD).; details: for Kb: read-out: pA2 (converted)
[6] = species: Cavia porcellus; test: Antagonistic functional bioactivity against […]-receptor from guinea pig ileum(GPI).; details: for Kb: read-out: pA2 (converted)
[7] = target: T2, Delta-type opioid receptor (Rattus norvegicus, UniProt P33533); test: Binding affinity at Opioid receptor delta 1 from rat brain synaptosomal preparations by H-Dmt-Tic-OH displacement.
T2 sequence (P33533 whole entry): as the sequence (P33533 whole entry, looked up) above

[8] = target: Mu-type opioid receptor (Rattus norvegicus, UniProt P33535); test: Binding affinity at Opioid receptor mu 1 from rat brain synaptosomal preparations by [3H]DAGO displacement.
Chain of Mu-type opioid receptor (P33535 whole entry): as the sequence (P33535 whole entry, looked up) above
Method in brief: (§1)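 Nonspecific binding was set with 2 μM unlabeled peptide, followed by GF/C filtration. Duplicates at 5–9 doses, ≥3 preparations; Ki by Cheng–Prusoff, mean ± SEM.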

[9] = target: T2, Delta-type opioid receptor; test: Binding affinity at Opioid receptor delta 1 from rat brain synaptosomal preparations by [3H]N,N-(Me)2-Dmt-Tic-OH displacement.; method in brief: as §1

Compound	Ke [1] [nM]	Kb [1] [nM]	EC50 [2] [nM]	Ratio [3]	Ratio [4]	Ke [5] [nM]	Kb [5] [nM]	EC50 [6] [nM]	Ki [7] [nM]	Ki [8] [nM]	Ki [9] [nM]	EC50 [5] [nM]	Ke [6] [nM]	Kb [6] [nM]
Cc1cc(O)cc(C)c1C[C@H](N)C(=O)N1Cc2ccccc2C[C@H]1C(=O)Nc1nn[nH]n1	36.3	36.3	8200	4	53									
Cc1cc(O)cc(C)c1C[C@@H](C(=O)N1Cc2ccccc2C[C@H]1C(=O)O)N1CCCCC1				2760	1730	49	49	> 10000						
Cc1cc(O)cc(C)c1C[C@@H](C(=O)N1Cc2ccccc2C[C@H]1C(=O)O)N1CCCC1				573	502	121	126	> 10000						
Cc1cc(O)cc(C)c1C[C@@H](C(=O)N1Cc2ccccc2C[C@@H]1C(=O)NC12C[C@H]3C[C@@H](C1)C[C@@H](C2)C3)N(C)C				0.42	0.36	128	123	4480	120	50.5	140			
Cc1cc(O)cc(C)c1C[C@H](N)C(=O)N1Cc2ccccc2C[C@H]1CC(=O)O						1.41	1.58	> 10000						
Cc1cc(O)cc(C)c1C[C@H](N)C(=O)N1Cc2ccccc2C[C@H]1C(=O)NN (H-[Dmt]-[Tic]-NHNH2)				2	86									
Cc1cc(O)cc(C)c1C[C@H](N)C(=O)N1Cc2ccccc2C[C@H]1C(=O)NC12C[C@H]3C[C@@H](C1)C[C@@H](C2)C3				0.8	3	>10000		36	1.01	0.76	0.26	870		
Cc1cc(O)cc(C)c1C[C@H](N)C(=O)N1Cc2ccccc2C[C@H]1C(=O)N[C@@H](C)C(=O)NC12C[C@H]3C[C@@H](C1)C[C@@H](C2)C3						0.51	0.513	1000	0.04	2.52	0.073			
Cc1cc(O)cc(C)c1C[C@@H](C(=O)N1Cc2ccccc2C[C@H]1C(=O)NC12C[C@H]3C[C@@H](C1)C[C@@H](C2)C3)N(C)C				9	7	0.87	0.871	16	0.12	1.12	0.16			
Cc1cc(O)cc(C)c1C[C@@H](C(=O)N1Cc2ccccc2C[C@H]1C(=O)NC(C)(C)C)N(C)C						14.1	14.1	> 10000					0.3	302
Cc1cc(O)cc(C)c1C[C@H](N)C(=O)N1Cc2ccccc2C[C@H]1C(=O)NC(C)(C)C (H-[Dmt]-[Tic]-NHtBu)				6	14	1.74	5.75	1040						
CNC(=O)[C@H](C)NC(=O)[C@@H]1Cc2ccccc2CN1C(=O)[C@@H](N)Cc1c(C)cc(O)cc1C (H-[Dmt]-[Tic]-Ala-NHMe)				47	100			290				1290		
COC(=O)[C@@H]1Cc2ccccc2CN1C(=O)[C@@H](N)Cc1c(C)cc(O)cc1C (H-[Dmt]-[Tic]-OMe)				0.8	44									
Cc1cc(O)cc(C)c1C[C@H](N)C(=O)N1Cc2ccccc2C[C@H]1C(=O)N[C@@H](C)C(=O)NC(C)(C)C (H-[Dmt]-[Tic]-Ala-NHtBu)				48	61	0.69	0.692	> 10000						174
Cc1cc(O)cc(C)c1CC(CN)C(=O)N1Cc2ccccc2C[C@H]1C(=O)O (stereo not given in full)				4	155									
Cc1cc(O)cc(C)c1C[C@@H](C(=O)N1Cc2ccccc2C[C@H]1C(=O)O)n1cccc1	408	407	> 10000	562	338									
COC(=O)[C@H](C)NC(=O)[C@@H]1Cc2ccccc2CN1C(=O)[C@@H](N)Cc1c(C)cc(O)cc1C (H-[Dmt]-[Tic]-Ala-OMe)				83	48									
CNC(=O)[C@@H]1Cc2ccccc2CN1C(=O)[C@@H](N)Cc1c(C)cc(O)cc1C (H-[Dmt]-[Tic]-NHMe)						>10000		> 10000				21200	1.15	1150
Cc1cc(O)cc(C)c1C[C@H](N)C(=O)N1Cc2ccccc2C[C@@H]1C(=O)NC12C[C@H]3C[C@@H](C1)C[C@@H](C2)C3				0.004	0.01	>10000		1680	70.3	0.26	24.5			
CNC(=O)[C@@H]1Cc2ccccc2CN1C(=O)[C@H](Cc1c(C)cc(O)cc1C)N(C)C				1270	669	0.41	0.407	> 10000					0.39	389

Reference: ChEMBL document CHEMBL1132283, “Further studies on the Dmt-Tic pharmacophore: hydrophobic substituents at the C-terminus endow delta antagonists to manifest mu agonism or mu antagonism” (J Med Chem, 1999)
